The subject of one experiment is KB. Nature of the experiment: The cytotoxic activity was determined against KB cell line. Type of experiment: functional, Mus musculus. The conditions noted are these: Homo sapiens, read-out: ED50 (the source's name). The method in brief: (§1)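 KB or HeLa monolayers were grown in Eagle's MEM with 10% fetal calf serum and subcultured every 6–7 days. Drugs were suspended in sterile 0.5% carboxymethylcellulose. 6-Mercaptopurine at 1 μM was the positive control in every run. Cytotoxic concentration is expressed in μg/mL.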

Experiment [1] relates to P388. The experiment is described as follows: Percentage of treated /control was determined against P-388 leukemia in […] mice, at a dose of 320 mg/kg. The format is functional, Mus musculus.
Experiment [2] has as its system Mus musculus. Nature of the experiment: Long term survivors/no of treated mice was determined for Ehrlich Ascites tumor after intraperitoneal administration at a dose of 150 mg/kg in mice; 15/18.
In experiment [3] the test system is Mus musculus. Nature of the experiment: Percentage of treated /control was determined against P-388 ascitic leukemia in […] mice, at a dose of 200 mg/kg. The format is functional. An outline of the steps: (§2)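 Female BDF1 mice bearing P-388 ascitic leukemia, run per standard NCI protocol. Single ip dose on day 1, suspended in 0.9% NaCl with 0.10% Tween 80 and serially diluted in saline. T/C% = median survival time of treated mice / median survival of controls × 100. 5-Fluorouracil at 200 mg/kg as positive control. Groups of 6; mean of three tests.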

Experiment [4] deals with Mus musculus. The experiment is described as follows: Antitumor activity against Ehrlich Ascites tumor after intraperitoneal administration at a dose of 400 mg/kg in mice; 0/6. The format is functional.
Experiment [5] concerns Mus musculus. The experiment is described as follows: No of survivors was determined for P-388 ascitic leukemia in mice, at a dose of 100 mg/kg; 6/6. Type of experiment: functional.
Experiment [6] concerns Mus musculus. The experiment is described as follows: Percentage of treated /control was determined for Ehrlich Ascites tumor after intraperitoneal administration at a dose of 250 mg/kg in mice. The format is functional. The method in brief: (§3)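 Female Albino Swiss mice, five to six weight-matched per group, implanted ip with 1×10^6 viable Ehrlich ascites cells (Trypan blue count). Single ip dose 24 h after implantation (day 1), suspended in 0.9% NaCl with 0.10% Tween 80 and serially diluted in saline. T/C% read at day 12. Survival followed 60 days. Mean of three tests (two at 90 and 100 mg/kg).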

Experiment [7] concerns Mus musculus. The experiment is described as follows: Percentage of treated /control was determined for Ehrlich Ascites tumor after intraperitoneal administration at a dose of 150 mg/kg in mice. The format is functional. An outline of the steps:
as §3

For experiment [8], the system named is Mus musculus. Nature of the experiment: Antitumor activity against Ehrlich Ascites tumor after intraperitoneal administration at a dose of 250 mg/kg in mice; 6/6. Type of experiment: functional.
The test system of experiment [9] is Mus musculus. The experiment is described as follows: Antitumor activity against Ehrlich Ascites tumor after intraperitoneal administration at a dose of 200 mg/kg in mice; 6/6. Type of experiment: functional.
The subject of experiment [10] is Mus musculus. Nature of the experiment: Long term survivors/no of treated mice was determined for Ehrlich Ascites tumor after intraperitoneal administration at a dose of 200 mg/kg in mice; 18/18.
Experiment [11] has as its system Mus musculus. Nature of the experiment: Percentage of treated /control was determined for Ehrlich Ascites tumor after intraperitoneal administration at a dose of 90 mg/kg in mice. The format is functional. The method in brief: as §3
For experiment [12], the system named is Mus musculus. Nature of the experiment: Number of toxic death/ no of treated mice was determined for Ehrlich Ascites tumor after intraperitoneal administration at a dose of 400 mg/kg in mice; 6/6. The format is functional.
For experiment [13], the system named is Mus musculus. Nature of the experiment: Antitumor activity against P-388 ascitic leukemia in mice, at a dose of 200 mg/kg; 6/6. Type of experiment: functional.
A further experiment deals with HeLa. The experiment is described as follows: The cytotoxic activity was determined against HeLa cell line. The format is functional, Mus musculus. The following applies: Homo sapiens, read-out: ED50 (the source's name). An outline of the steps:
as §1

The subject of experiment [14] is Mus musculus. Nature of the experiment: No of survivors was determined for Ehrlich Ascites tumor after intraperitoneal administration at a dose of 100 mg/kg in mice; 6/6. Type of experiment: functional.
Experiment [15] concerns Mus musculus. Nature of the experiment: Percentage of treated /control was determined against P-388 ascitic leukemia in mice, at a dose of 100 mg/kg. The format is functional. The method in brief:
as §2

Experiment [16] concerns Mus musculus. Nature of the experiment: Percentage of treated /control was determined for Ehrlich Ascites tumor after intraperitoneal administration at a dose of 100 mg/kg in mice. The format is functional. An outline of the steps: as §3
The test system of experiment [17] is Mus musculus. The experiment is described as follows: Long term survivors/no of treated mice was determined for Ehrlich Ascites tumor after intraperitoneal administration at a dose of 250 mg/kg in mice; 15/18.
In experiment [18] the test system is Mus musculus. Nature of the experiment: Antitumor activity against P-388 ascitic leukemia in mice, at a dose of 400 mg/kg; 0/6. The format is functional.
For experiment [19], the system named is Mus musculus. Nature of the experiment: Antitumor activity against Ehrlich Ascites tumor after intraperitoneal administration at a dose of 150 mg/kg in mice; 6/6. Type of experiment: functional.
In experiment [20] the test system is Mus musculus. Nature of the experiment: Number of toxic death/ no of treated was determined for P-388 ascitic leukemia in mice, at a dose of 400 mg/kg; 6/6. The format is functional.
The subject of experiment [21] is Mus musculus. Nature of the experiment: Antitumor activity against Ehrlich Ascites tumor after intraperitoneal administration at a dose of 90 mg/kg in mice; 3/5. Type of experiment: functional.
The subject of experiment [22] is Mus musculus. The experiment is described as follows: Long term survivors/no of treated mice was determined for Ehrlich Ascites tumor after intraperitoneal administration at a dose of 100 mg/kg in mice; 12/12. The format is functional.
The test system of experiment [23] is Mus musculus. Nature of the experiment: Long term survivors/no of treated mice was determined for Ehrlich Ascites tumor after intraperitoneal administration at a dose of 90 mg/kg in mice; 5/10. The format is functional.
For experiment [24], the system named is Mus musculus. Nature of the experiment: Percentage of treated /control was determined for Ehrlich Ascites tumor after intraperitoneal administration at a dose of 200 mg/kg in mice. Type of experiment: functional. An outline of the steps:
as §3

Experiment [25] relates to P388. The experiment is described as follows: Percentage of treated /control was determined against P-388 leukemia in […] mice, at a dose of 100 mg/kg. Type of experiment: functional, Mus musculus. An outline of the steps: as §2

Regarding `COc1cc2c(ccc3c4cc(OC)c(OC)cc4c[n+](C)c23)cc1O.[Cl-]` [FAGARONINE], in the experiment on KB, the EC50 is 0.7 µg/mL. Moreover, the T/C in the experiment on P388 [1] is 290%.
As to `O=[N+]([O-])c1ccc2c(ccc3sc4ccccc4[n+]32)c1.[O-][Cl+3]([O-])([O-])[O-]`, the LTS in the experiment with Mus musculus [2] is on record as 15; in the experiment on Mus musculus [10], 18; in the experiment with Mus musculus [17], 15; in the experiment on Mus musculus [22] it was 12; in the experiment with Mus musculus [23], 5. Further, the T/C in the experiment on Mus musculus [3] is recorded as 218%; with Mus musculus [6], -2.5%; in the experiment with Mus musculus [7] it was -0.4%; in the experiment on Mus musculus [11], 57.3%; in the experiment on Mus musculus [15], 153%; with Mus musculus [16], 35.8%. In the experiment on Mus musculus [24], the T/C is -6.2%. Further, the Survival with Mus musculus [4] came out at 0; in the experiment with Mus musculus [5], 6; in the experiment on Mus musculus [8], 6; with Mus musculus [9], 6; in the experiment on Mus musculus [13], 6; with Mus musculus [14] it was 6. For the same compound, the Survival in the experiment on Mus musculus [18] is reported as 0; in the experiment with Mus musculus [19], 6; in the experiment on Mus musculus [21], 3. In addition, the EC50 in the experiment on KB worked out at 0.6 µg/mL; with HeLa, 0.9 µg/mL. Also, the Toxicity with Mus musculus [12] and with Mus musculus [20] was 6 in each case.
On to `COc1cc2c[n+](C)c3c4cc5c(cc4ccc3c2cc1OC)OCO5.[Cl-]` [NITIDINE CHLORIDE], for which the T/C with P388 [25] stood at 129%.
Turning to `O=[N+]([O-])c1ccc2c(ccc3oc4ccccc4[n+]32)c1.[O-][Cl+3]([O-])([O-])[O-]`, the EC50 in the experiment on KB was 12 µg/mL; in the experiment on HeLa, 15 µg/mL.

The values are drawn from ChEMBL document CHEMBL1122150, “Synthesis and biological activity of benzothiazolo- and benzoxazolo[3,2-a]quinolinium salts” (1982).
